# STEP block – STEP phosphatase inhibitors, primary screen, biochemical, fluorescence intensity, uHTS; 360,000 tested, 0.25% active; inhibition, % at 20 µM; recombinant STEP, OMFP fluorogenic substrate; Tyrosine-protein phosphatase non-receptor type 5 (Homo sapiens), P54829;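 active means inhibition at 20 µM, scaled per plate between control wells, above about 37%, limit read from the data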;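 further: 0% = DMSO with enzyme and substrate and 100% = substrate only without enzyme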
#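 Assay system: isolated STEP enzyme. Buffer or medium: pH 6.0 Bis-Tris with DTT and Tween 20. Also added: fluorogenic phosphatase substrate OMFP at 25 µM final. Dosing: 20 µM, 1% DMSO. Timing: 20 min reaction, room temperature, in the dark. Measured by: fluorescence intensity, excitation 480 nm, emission 540 nm. Evaluation: normalized % inhibition.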
# DNMT1 inh – human DNMT1 methyltransferase inhibitors, primary screen, biochemical, molecular beacon, fluorescence, HinP1I cleavage, uHTS. DNA (cytosine-5)-methyltransferase 1 (Homo sapiens), P26358. inhibition (reported as % activation of signal), % at 10 µM. 360,000 tested, 0.83% active; in the data active means inhibition above about 50%
# LMPTP block – LMPTP phosphatase inhibitors, primary screen, biochemical, fluorescence intensity, uHTS; Low molecular weight phosphotyrosine protein phosphatase (Homo sapiens), P24666; AID 651560, 2012; inhibition, % at 20 µM; recombinant LMPTP-A, OMFP fluorogenic substrate; 360,000 tested, 0.22% active;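 active means compounds that cut the enzyme signal by at least half of the control window in the single-dose screen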;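 further: plate controls were DMSO wells with enzyme plus substrate for no effect and substrate without enzyme for full effect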
#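 Test system – LMPTP-A enzyme · Amount – LMPTP-A at 0.625 nM final in the reaction · Buffer or medium – Bis-Tris pH 6.0, DTT, detergent · Reagent – OMFP 400 µM · Doses – single 20 µM dose · Schedule – reaction 50 min, room temperature, dark · Detection – fluorescence intensity of OMFP turnover product · Evaluation – percent inhibition versus substrate-only and uninhibited controls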
# SUMO1-SIM PPI – modulators of SUMO1 protein-protein interactions, primary screen, biochemical, uHTS. Small ubiquitin-related modifier 1 (Homo sapiens), P63165. inhibition, % at 20 µM. AID 602429, 2012. SUMO1 binding to a labelled peptide, TR-FRET, 1 h. 360,000 tested, 0.33% active; in the data active means inhibition above about 37%
# GRK2 aptamer HTS – compounds blocking aptamer binding on GRK2 – biochemical, human GRK2, bead flow cytometry, HTS, primary screen; FAM-aptamer displacement from GRK2; inhibition of aptamer binding, % at 10 µM; 330,000 tested, 0.59% active;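 active means inhibition of aptamer binding above 40%, roughly 3 SD of noise, on plates passing a quality check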;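 further: median bead fluorescence of bound FAM aptamer so fluorescent compounds give negative values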
# Target sequence (P25098 whole entry, looked up): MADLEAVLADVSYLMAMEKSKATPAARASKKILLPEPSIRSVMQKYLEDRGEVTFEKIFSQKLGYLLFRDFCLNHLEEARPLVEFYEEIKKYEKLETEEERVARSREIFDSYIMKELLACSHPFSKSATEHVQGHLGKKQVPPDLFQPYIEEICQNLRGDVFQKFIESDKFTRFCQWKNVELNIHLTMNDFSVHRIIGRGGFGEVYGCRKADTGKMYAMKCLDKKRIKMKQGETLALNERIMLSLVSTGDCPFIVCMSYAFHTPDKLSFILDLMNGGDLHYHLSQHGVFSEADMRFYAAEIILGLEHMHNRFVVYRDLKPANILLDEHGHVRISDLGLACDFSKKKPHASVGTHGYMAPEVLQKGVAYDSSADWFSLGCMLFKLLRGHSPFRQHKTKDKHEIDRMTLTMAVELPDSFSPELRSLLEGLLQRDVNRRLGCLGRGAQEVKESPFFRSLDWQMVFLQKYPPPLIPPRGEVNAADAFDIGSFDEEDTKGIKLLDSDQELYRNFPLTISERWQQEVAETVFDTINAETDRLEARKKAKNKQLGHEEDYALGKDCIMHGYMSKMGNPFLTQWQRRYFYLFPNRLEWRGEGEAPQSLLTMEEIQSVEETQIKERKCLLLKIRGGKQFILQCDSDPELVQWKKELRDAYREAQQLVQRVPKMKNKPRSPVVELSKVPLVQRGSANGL
# Scp-1 inhibitor – Scp-1 phosphatase inhibitors, primary screen, biochemical, colorimetric, uHTS; Carboxy-terminal domain RNA polymerase II polypeptide A small phosphatase 1 (Homo …; 340,000 tested, 0.88% active; Recombinant Scp1, phosphopeptide, malachite green phosphate absorbance; inhibition, % at 20 µM; AID 493091, 2011;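 active means inhibition above about 50% at 20 µM, limit read from the data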;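 further: plate controls were DMSO wells with enzyme for no effect and wells lacking enzyme for full effect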
#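 System: SCP-1 catalytic domain; Reagent: Phospho 17-mer peptide substrate; Doses: one concentration, 20 µM, with 1.0% DMSO; Incubation: 45 min room-temperature reaction, 5 min colour, 30 min stabiliser; Signal: Phosphate-binding colour reagent, absorbance read at 630 nm.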
# Scp1 confirm – Scp-1 phosphatase inhibitors, retest, confirmation, biochemical, colorimetric, single concentration. 2,500 tested, 61% active. shares compounds with Scp-1 inhibitor. inhibition, % at 20 µM. recombinant SCP-1 catalytic domain, phosphate release, malachite green absorbance;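 further: plate controls were DMSO with enzyme for no effect and buffer wells lacking enzyme for full effect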
# MG interference – colorimetric readout interference by compounds, confirmation, artefact control for Scp-1 inhibitor project, biochemical, single concentration | shares compounds with Scp-1 inhibitor | Colorimetric interference counterscreen, malachite green absorbance 630 nm | apparent inhibition (interference), % at 20 µM | 2,500 tested, under 10 active | AID 540313, 2011;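 further: compounds added after enzyme reaction finished so only phosphate colour detection is probed; plate controls were DMSO wells with completed Scp-1 reaction for no effect and substrate wells lacking enzyme for full effect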
# Scp-1 Tm shift – Scp-1 binding by thermal shift, confirmation, orthogonal assay for Scp-1 inhibitor project, biophysical, differential scanning fluorimetry | Recombinant SCP1, Sypro Orange thermal shift Tm | 1,500 tested, 25% active | AID 540329, 2011 | thermal shift relative to vanadate control, % at 40 µM | shares compounds with Scp-1 inhibitor;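 active means substances whose mean melting-temperature shift, as a percentage of the reference inhibitor's shift, reaches about 5.3%, limit read from the data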;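 further: 0% = Tm of DMSO wells and 100% = Tm with sodium orthovanadate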
# Active calls of the source: *; · = no result given. In the library only some 2.1% were active in any assay of this set; here they are far more common.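 How the source made its calls, unless noted: active means inhibition of at least 30% at 20 µM; inactive means the rest.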
SMILES,STEP block,DNMT1 inh,LMPTP block,SUMO1-SIM PPI,GRK2 aptamer HTS,Scp-1 inhibitor,Scp1 confirm,MG interference,Scp-1 Tm shift
CCN(CC)S(=O)(=O)c1cccc(C(=O)Nc2ccc(S(=O)(=O)NC3=NCCCCC3)cc2)c1,0,2,-1,8,1,56*,-5,-14,·
CCn1c(NC)cc(=O)n(C)c1=O,-1,7,0,24,0,79*,-12,-6,·
O=C(O)CN1C(=O)/C(=C\c2ccc(OC(=O)c3ccco3)cc2)SC1=S,15,0,2,-26,0,6,·,·,·
O=C(CSc1nc(-c2ccccc2)nc2ccc(F)cc12)Nc1cccc(C(=O)O)c1,8,0,63*,-7,0,67*,60*,-9,-6
C/C(=N\Nc1nncc2ccccc12)c1ccc(C(C)(C)C)cc1,1,-2,4,-6,0,57*,-7,-5,·
Cc1cc2c(NC(=O)CC(C)(C)CC(=O)O)cccc2nn1,4,-16,1,-1,1,52*,-8,-11,·
N#CC1=C(N)n2c(s/c(=C\c3ccco3)c2=O)=C(C#N)C1c1ccco1 (stereo not given),11,95*,11,32,26,63*,71*,-5,18*
COC(=O)c1c(NC(=O)Cc2cccs2)sc2c1CCCC2,7,45,4,7,16,51*,73*,-12,0
CNc1cc(-c2ccc(O)cc2C)ncn1,0,7,0,-4,·,·,·,·,·
COC(=O)c1c(C)cc(O)cc1O,1,-2,-1,5,0,-4,·,·,·
CCN(CC)S(=O)(=O)c1ccc(OC)c(NC(=O)c2ccc(N3CCCC3=O)cc2)c1,-3,-1,-1,5,2,-13,·,·,·
O=C(Nc1ccc2c(c1)OCCO2)C1CCCN1S(=O)(=O)c1cccc2cccnc12 (stereo not given),-2,-6,0,-1,0,57*,-16,-15,·
CCCCN(C(=O)c1cc2c(s1)CCC2)c1c(N)n(CCC)c(=O)[nH]c1=O,4,33,3,1,·,60*,50*,-1,2
O=C(Cc1ccc(S(=O)(=O)N2CCOCC2)s1)NC1CCCCC1,8,7,6,2,7,61*,70*,-7,7.9*
Cc1cc(C)n(/N=C/c2ccccc2)c(=O)c1C#N,0,0,-2,1,1,-7,·,·,·
Cn1c(NC(=O)COc2ccccc2)cc(=O)n(C)c1=O,2,-1,0,3,0,9,-13,-17,·
CCCCn1nnnc1C1(C)CCC(=O)N1CCCN1CCOCC1 (stereo not given),·,·,-3,6,·,·,·,·,·
CC(C)c1ccc2oc(-c3ccc(NC(=O)c4ncn[nH]4)cc3)nc2c1,13,37,3,47*,1,91*,53*,-7,-14
O=C(Cc1cccs1)Nc1ccc(S(=O)(=O)N2CCCC2)cc1,5,37,7,-2,0,59*,75*,-7,6.1*
c1ccc2c(c1)nc(N1CCCCCC1)c1ccccc12,0,0,2,-1,2,112*,97*,-1,-7
CCOC(=O)[C@]12CCCC=C1N(Cc1ccccc1)C(=O)[C@H](CC(=O)N1CCN(C(=O)C3CC3)CC1)C2,·,·,0,1,·,·,·,·,·
CCC(=O)CN(Cc1cc(OC)ccc1OC)S(=O)(=O)c1ccccc1Br,0,1,1,2,0,-4,·,·,·
COc1ccc(-c2c(-c3cc(OC)cc(OC)c3)n(C)c3ccc(-c4ccc(OC)nc4)cc23)cc1,-1,3,2,6,2,5,·,·,·
Cc1cn([C@H]2C[C@H](O)[C@@H](/C=C/C(=O)N3CCN(Cc4ccc(F)cc4)CC3)O2)c(=O)[nH]c1=O,-2,4,-1,1,·,·,·,·,·
Cc1nn(CC(=O)NCCN2CCOCC2)c(=O)c2ccccc12,-2,1,0,0,1,0,·,·,·
SMILES,STEP block,DNMT1 inh,LMPTP block,SUMO1-SIM PPI,GRK2 aptamer HTS,Scp-1 inhibitor,Scp1 confirm,MG interference,Scp-1 Tm shift
Cc1noc(C)c1S(=O)(=O)N(C)C[C@H]1Oc2ccc(NS(=O)(=O)c3cn(C)cn3)cc2C(=O)N([C@H](C)CO)C[C@@H]1C,-3,0,0,2,0,53*,9,-11,·
COc1ccc(S(=O)(=O)N2CCC[C@H]2C(=O)N2CCC[C@H]2C(=O)NCc2ccncc2)cc1C,·,·,-1,-4,·,·,·,·,·
O=C1NC(=S)SC1=Cc1cc(Br)ccc1O,-1,7,0,16,·,67*,2,-24,·
O=C(N/N=C/C=C/c1ccco1)C(O)c1ccccc1 (stereo not given),-1,39,-1,-2,2,62*,53*,-11,2
N=c1c(C(=O)NCc2ccco2)cc2c(=O)n3ccccc3nc2n1CC1CCCO1 (stereo not given),-2,13,17,-2,0,0,·,·,·
CC1Oc2ccc(C#N)cc2N(Cc2cccc(F)c2)C1=O (stereo not given),1,1,0,0,·,·,·,·,·
CCCN(CCC)CCNC(=O)c1cc2c(=O)n(C)c3ccccc3c2n1C,1,3,2,5,0,90*,-8,-8,·
O=C(CN1C(=O)S/C(=C\c2ccc(O)c([N+](=O)[O-])c2)C1=O)Nc1ccc(N2CCOCC2)cc1,12,0,22,-12,10,62*,60*,-2,2
